Activity calls are given as the source filed them. The calls are words filed in the database; no cut-off is given here. *1 amine or outer side, *2 acyl side, *3 side chain or, on linkers, in order; H or OH if unused. Where a SMILES comes first, the peptide text is derived from it. Bridges are numbered along the chain shown (N, C = ends). Roman numbers before positions name the chains, in order. [ ]: non-standard residue; d: D form. Actinocin(9to1) = Cc1c2oc3c(C)ccc(C(=O)[*:1])c3nc-2c(C(=O)[*:2])c(N)c1=O; NMeV = CN[C@H](C(=O)O)C(C)C; Sar = CNCC(=O)O
How the values were obtained:
[1] = test system: Human betaherpesvirus 5; test: Antiviral activity against 0.1 MOI human cytomegalovirus AD169 infected in human U373-MG cells expressing UL54-EGFP reporter assessed as inhibition of EGFP expression after 48 hrs of infection by confocal fluorescence microscopy; assay type: functional, organism-based; conditions: U-373MG ATCC
How it was run: (§1)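 Stable U373-MG reporter cells were seeded on coverslips at 3×10^5 per well and infected with AD169 at MOI 0.1 or 0.5. They were then treated with 50 µM drug, 5 µM fomivirsen (also given 1 h before and during infection) or 0.2% DMSO. At 48 h p.i. cells were fixed in 4% paraformaldehyde for 15 min, and EGFP-positive cells were counted by confocal microscopy at 20×.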

[2] = test system: Human betaherpesvirus 5; test: Antiviral activity against 0.1 MOI human cytomegalovirus AD169 infected in human U373-MG cells expressing UL112/113-EGFP reporter assessed as inhibition of EGFP expression after 48 hrs of infection by confocal fluorescence microscopy; assay type: functional, organism-based; conditions: U-373MG ATCC; how it was run: as §1
[3] = test system: Human betaherpesvirus 5; test: Antiviral activity against human cytomegalovirus AD169 infected in human HFF assessed as inhibition of plaque formation by plaque reduction assay; assay type: functional, organism-based; conditions: Human betaherpesvirus 5, AD169
How it was run: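 Plaque reduction against AD169 in HFF. EC50 is the concentration giving 50% inhibition of plaque formation, reported as mean ± SD of at least three independent experiments run in duplicate.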

[4] = Cytotoxicity against human HFF by MTT assay; assay type: cell-based; conditions: HFF cells
How it was run: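 Cytotoxicity in HFF was measured by MTT reduction. CC50 is the concentration causing 50% cytotoxicity, reported as mean ± SD of at least three independent experiments run in quadruplicate.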

[5] = Selectivity index, ratio of CC50 for human HFF to EC50 for human cytomegalovirus AD169
How it was run: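 Selectivity index is CC50 from the HFF MTT assay divided by EC50 from the AD169 plaque reduction assay in HFF.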

[6] = test system: Human betaherpesvirus 5; test: Antiviral activity against human cytomegalovirus AD169 in human HFF assessed as reduction of viral attachment to fibroblast after 2 hrs at 37 degC; assay type: functional, organism-based
[7] = test system: Human betaherpesvirus 5; test: Antiviral activity against 0.1 MOI human cytomegalovirus AD169 infected in human HFF assessed as inhibition of immediate early phase P72 protein expression after 24 hrs by Western blot analysis; assay type: functional, organism-based
How it was run: (§2)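 HFF infected with HCMV AD169 at MOI 0.1 PFU/cell, treated with 50 µM compound or 0.2% DMSO. ActD 5 µg/ml, CHX 75 µg/ml and FOS 750 µM served as controls. Harvests at 24, 48 and 72 h p.i. were lysed in NP-40 buffer, then SDS-PAGE and PVDF blotting. Probes were anti-IE1/IE2 (p72/p86) MAb or anti-UL55, then HRP secondary and ECL. β-actin reprobe was the internal control.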

[8] = test system: Human betaherpesvirus 5; test: Antiviral activity against 0.1 MOI human cytomegalovirus AD169 infected in human HFF assessed as inhibition of immediate early phase P86 protein expression after 24 hrs by Western blot analysis; assay type: functional, organism-based; how it was run: as §2
[9] = test system: Human betaherpesvirus 5; test: Antiviral activity against 0.1 MOI human cytomegalovirus AD169 infected in human HFF assessed as inhibition of early phase UL54 mRNA expression after 16 hrs by RT-PCR analysis
[10] = test system: Human betaherpesvirus 5; test: Antiviral activity against 0.1 MOI human cytomegalovirus AD169 infected in human HFF assessed as inhibition of early phase UL84 mRNA expression after 16 hrs by RT-PCR analysis
[11] = test system: Human betaherpesvirus 5; test: Antiviral activity against 0.1 MOI human cytomegalovirus AD169 infected in human HFF assessed as inhibition of viral replication up to 72 hrs post infection; assay type: functional, organism-based
[12] = test system: Human betaherpesvirus 5; test: Antiviral activity against 1 MOI human cytomegalovirus AD169 infected in human HFF assessed as virus yield reduction by yield reduction assay; assay type: functional, organism-based; conditions: Human betaherpesvirus 5, AD169
[13] = test system: Human betaherpesvirus 5; test: Antiviral activity against 0.1 MOI human cytomegalovirus AD169 infected in human HFF assessed as virus yield reduction by yield reduction assay; assay type: functional, organism-based; conditions: Human betaherpesvirus 5, AD169
[14] = test system: Human betaherpesvirus 5; test: Antiviral activity against 0.1 MOI human cytomegalovirus AD169 infected in human HFF assessed as inhibition of immediate early phase mRNA expression after 16 hrs by RT-PCR analysis; assay type: functional, organism-based
How it was run: (§3)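 HFF seeded at 6×10^5 per well, infected with AD169 at MOI 0.1 PFU/cell, then given 50 µM drug or 0.2% DMSO. ActD 5 µg/ml, CHX 75 µg/ml and FOS 750 µM served as IE, E and L transcription controls. Total RNA was taken at 16 and 48 h p.i.; 1 µg was reverse-transcribed with random hexamers and MuLV RT. PCR used UL122/UL123 (IE), UL54/UL84 (E) and UL55/UL75 (L) primers with a β-actin control, and products were read on ethidium bromide agarose gels.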

[15] = test system: Human betaherpesvirus 5; test: Antiviral activity against 0.1 MOI human cytomegalovirus AD169 infected in human HFF assessed as inhibition of early phase mRNA expression after 16 hrs by RT-PCR analysis; assay type: functional, organism-based; how it was run: as §3
[16] = test system: Human betaherpesvirus 5; test: Antiviral activity against 0.1 MOI human cytomegalovirus AD169 infected in human HFF assessed as inhibition of late phase mRNA expression after 16 hrs by RT-PCR analysis; assay type: functional, organism-based; how it was run: as §3
[17] = test system: Human betaherpesvirus 5; test: Antiviral activity against 0.1 MOI human cytomegalovirus AD169 infected in human HFF assessed as inhibition of immediate early phase mRNA expression after 48 hrs by RT-PCR analysis; assay type: functional, organism-based; how it was run: as §3
[18] = test system: Human betaherpesvirus 5; test: Antiviral activity against 0.1 MOI human cytomegalovirus AD169 infected in human HFF assessed as inhibition of early phase mRNA expression after 48 hrs by RT-PCR analysis; assay type: functional, organism-based; how it was run: as §3
[19] = Inhibition of human cytomegalovirus DNA polymerase catalytic subunit UL54 assessed as incorporation of [3H]dTTP; set-up: species or system Human betaherpesvirus 5
How it was run: (§4)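 Filter-based assay with purified baculovirus-expressed UL54 catalytic subunit, alone or with UL44 accessory subunit. Incorporation of [3H]dTTP into poly(dA)-oligo(dT)12-18 template-primer was measured across serial compound dilutions, with FOS as control. Means ± standard deviations from four independent experiments.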

[20] = Inhibition of human cytomegalovirus DNA polymerase catalytic subunit UL54/UL44 assessed as incorporation of [3H]dTTP; set-up: species or system Human betaherpesvirus 5; how it was run: as §4
[21] = test system: Human betaherpesvirus 5; test: Antiviral activity against 0.1 MOI human cytomegalovirus AD169 infected in human HFF assessed as inhibition of late phase UL55 protein expression after 72 hrs of infection by Western blot analysis; assay type: functional, organism-based; how it was run: as §2

For FOMIVIRSEN SODIUM, the inhibition [1] was “Active” and the inhibition [2] was “Active”.
`CCOC(=O)c1cn(C2CC2)c2cc(N3CCN(c4ccccn4)CC3)c(N)cc2c1=O` showed an EC50 [3] of over 50 µM, a CC50 [4] of 409 µM and a Selectivity Index [5] of over 8.
With `O=C(O)c1cn(C2CC2)c2cc(N3CCN(c4ccccn4)CC3)ccc2c1=O` the EC50 [3] was 5.6 µM, the CC50 [4] was 390 µM and the “Selectivity Index” value [5] was 70.
With `Cc1cn([C@H]2C[C@H](OP(O)(=S)OC[C@H]3O[C@@H](n4ccc(N)nc4=O)C[C@@H]3OP(O)(=S)OC[C@H]3O[C@@H](n4cnc5c(=O)[nH]c(N)nc54)C[C@@H]3OP(O)(=S)OC[C@H]3O[C@@H](n4cc(C)c(=O)[nH]c4=O)C[C@@H]3OP(O)(=S)OC[C@H]3O[C@@H](n4ccc(N)nc4=O)C[C@@H]3OP(O)(=S)OC[C@H]3O[C@@H](N4C(=O)C5N=CNC5N=C4N)C[C@@H]3OP(O)(=S)OC[C@H]3O[C@@H](n4cc(C)c(=O)[nH]c4=O)C[C@@H]3OP(O)(=S)OC[C@H]3O[C@@H](n4cc(C)c(=O)[nH]c4=O)C[C@@H]3OP(O)(=S)OC[C@H]3O[C@@H](n4cc(C)c(=O)[nH]c4=O)C[C@@H]3OP(O)(=S)OC[C@H]3O[C@@H](n4cc(C)c(=O)[nH]c4=O)C[C@@H]3OP(O)(=S)OC[C@H]3O[C@@H](N4C=NC5C(=O)NC(N)=NC54)C[C@@H]3OP(O)(=S)OC[C@H]3O[C@@H](n4cc(C)c(=O)[nH]c4=O)C[C@@H]3OP(O)(=S)OC[C@H]3O[C@@H](n4ccc(N)nc4=O)C[C@@H]3OP(O)(=S)OC[C@H]3O[C@@H](N4C=NC5C(=O)NC(N)=NC54)C[C@@H]3OP(O)(=S)OC[C@H]3O[C@@H](n4cc(C)c(=O)[nH]c4=O)C[C@@H]3OP(O)(=S)OC[C@H]3O[C@@H](n4cc(C)c(=O)[nH]c4=O)C[C@@H]3OP(O)(=S)OC[C@H]3O[C@@H](n4cc(C)c(=O)[nH]c4=O)C[C@@H]3OP(O)(=S)OC[C@H]3O[C@@H](n4cc(C)c(=O)[nH]c4=O)C[C@@H]3OP(O)(=S)OC[C@H]3O[C@@H](n4cnc5c(=O)[nH]c(N)nc54)C[C@@H]3OP(O)(=S)OC[C@H]3O[C@@H](n4cc(C)c(=O)[nH]c4=O)C[C@@H]3OP(O)(=S)OC[C@H]3O[C@@H](n4ccc(N)nc4=O)C[C@@H]3OP(O)(=S)OC[C@H]3O[C@@H](N4C=NC5C(=O)NC(N)=NC54)C[C@@H]3OP(O)(=S)OC[C@H]3O[C@@H](n4cc(C)c(=O)[nH]c4=O)C[C@@H]3OP(O)(=S)OC[C@H]3O[C@@H](n4cc(C)c(=O)[nH]c4=O)C[C@@H]3O)[C@@H](CO)O2)c(=O)[nH]c1=O` (stereo partly specified) the Activity [6] was “Active”.
For `C[C@@H]1C[C@@H]([C@H](O)CC2CC(=O)NC(=O)C2)C(=O)[C@@H](C)C1`, the inhibition [7] was “Active”, the inhibition [8] was “Active” and the inhibition [9] was “Active”. For the same molecule, the inhibition [10] was “Active”.
In the case of `Nc1nc2c(ncn2COC(CO)CO)c(=O)[nH]1` [GANCICLOVIR], the Activity [11] is reported as “inactive”, the EC50 [3] is reported as 1.9 µM and the “Selectivity Index” value [5] is reported as 289. The EC90 [12] was 0.8 µM and the EC90 [13] was 1 µM.
For `Cc1c2oc3c(C)ccc(C(=O)N[C@@H]4C(=O)N[C@H](C(C)C)C(=O)N5CCC[C@H]5C(=O)N(C)CC(=O)N(C)[C@@H](C(C)C)C(=O)O[C@@H]4C)c3nc-2c(C(=O)N[C@@H]2C(=O)N[C@H](C(C)C)C(=O)N3CCC[C@H]3C(=O)N(C)CC(=O)N(C)[C@@H](C(C)C)C(=O)O[C@@H]2C)c(N)c1=O` (I: T[dV]P[Sar][NMeV] / II: T[dV]P[Sar][NMeV]; ester I:1-I:C, II:1-II:C; linker I:N-II:N via Actinocin(9to1)), the inhibition [14] was “inactive”, the inhibition [15] was “inactive” and the inhibition [16] was “inactive”. For the same molecule, the inhibition [17] was “inactive” and the inhibition [18] was “inactive”.
With `O=C(NCP(=O)(O)O)OCc1ccccc1` [(BENZYLOXYCARBONYLAMINO)METHYLPHOSPHONIC ACID] the IC50 [19] was 3.1 µM, the IC50 [20] was 5.5 µM and the inhibition [21] was “Active”.
For `Cn1cc(C(=O)O)c(=O)c2cc(N)c(N3CCN(c4ccccn4)CC3)cc21`, the EC50 [3] was 0.7 µM and the “Selectivity Index” value [5] was 77.
With `CC(C)(C)n1cc(C(=O)O)c(=O)c2cc(N)c(N3CCN(c4nc5ccccc5s4)CC3)cc21` the EC50 [3] was 0.18 µM, the CC50 [4] was 5.8 µM and the “Selectivity Index” value [5] was 32.
In the case of `CC(C)(C)n1cc(C(=O)O)c(=O)c2cc(N)c(N3CCN(c4ccccn4)CC3)cc21`, the EC50 [3] is reported as 36.7 µM, the CC50 [4] is reported as at least 475 µM and the “Selectivity Index” value [5] is reported as “>=13”.
For `Nc1cc2c(=O)c(C(=O)O)cn(C3CC3)c2cc1N1CCN(c2nc3ccccc3s2)CC1`, the EC50 [3] was 0.02 µM and the “Selectivity Index” value [5] was 225.
